The subject of one series is HEK293. In words: Inhibition of TNF-alpha-induced NF-kappaB activity expressed in HEK293 cells at 34 uM after 48 hrs by luciferase reporter gene assay relative to control. It is filed as cell-based. In a few lines: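 Stably transfected 293 cells carrying an NFκB response element–luciferase reporter, exposed to TNFα plus compound for 48 h, then assayed for luciferase. Activity expressed as % of TNFα-treated control. IC₅₀ from five serial dilutions, mean of two experiments.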
Background: In a reporter assay the amount or activity of a reporter protein is the signal.

Series [1] relates to RAW264.7. Briefly: Inhibition of LPS-induced COX2 expression in mouse RAW264.7 cells at 34 uM treated 15 mins before LPS challenge measured after 18 hrs by Western blotting relative to control. It is filed as functional. In a few lines:
(§1)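 RAW 264.7 cells pretreated 15 min with compound (34 μM), then LPS 1 μg/mL for 18 h. Lysates (30 μg protein) run on 8% SDS-PAGE and transferred to PVDF. Blocked in 5% milk/TBST, probed for iNOS and COX-2 with HRP secondary, ECL detection, β-actin internal control. Band density relative to LPS-treated control; duplicate experiments.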
For orientation: Immunoblotting shows a protein as a band on a membrane.

Series [2] in a line: Antioxidant activity assessed as DPPH scavenging activity at 340 uM after 30 mins. It is filed as functional.
The subject of series [3] is MCF7. In words: Cellular uptake in human MCF7 cells assessed per millions cells at 50 uM after 24 hrs by LC/MS/MS analysis. It is filed as ADME, cell-based. To be noted: mcf7, 24 h.
For series [4], the system named is MCF7. Briefly: Cytotoxicity against human MCF7 cells assessed as cell survival at 20 ug/ml after 72 hrs by sulforhodamine B method. It is filed as functional. The following applies: MCF7, 72 h, read-out: Activity. In outline:
(§2)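 Sulforhodamine B assay. KB or MCF7 cells plated with samples and held 72 h at 37 °C, 5% CO₂. Fixed 1 h in 10% trichloroacetic acid, stained with 0.4% SRB in 1% acetic acid, dye taken up in 10 mM Tris.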
On the technique in general: The SRB assay estimates cell density from bound dye.

The next series has as its system KB. In words: Cytotoxicity against human KB cells assessed as cell survival at 20 ug/ml after 72 hrs by sulforhodamine B method. It is filed as functional. The following applies: read-out: Activity. In outline:
as §2

Series [5] deals with T1, Prostaglandin G/H synthase 1 (Ovis aries) (UniProt P05979).
T1 sequence (whole entry): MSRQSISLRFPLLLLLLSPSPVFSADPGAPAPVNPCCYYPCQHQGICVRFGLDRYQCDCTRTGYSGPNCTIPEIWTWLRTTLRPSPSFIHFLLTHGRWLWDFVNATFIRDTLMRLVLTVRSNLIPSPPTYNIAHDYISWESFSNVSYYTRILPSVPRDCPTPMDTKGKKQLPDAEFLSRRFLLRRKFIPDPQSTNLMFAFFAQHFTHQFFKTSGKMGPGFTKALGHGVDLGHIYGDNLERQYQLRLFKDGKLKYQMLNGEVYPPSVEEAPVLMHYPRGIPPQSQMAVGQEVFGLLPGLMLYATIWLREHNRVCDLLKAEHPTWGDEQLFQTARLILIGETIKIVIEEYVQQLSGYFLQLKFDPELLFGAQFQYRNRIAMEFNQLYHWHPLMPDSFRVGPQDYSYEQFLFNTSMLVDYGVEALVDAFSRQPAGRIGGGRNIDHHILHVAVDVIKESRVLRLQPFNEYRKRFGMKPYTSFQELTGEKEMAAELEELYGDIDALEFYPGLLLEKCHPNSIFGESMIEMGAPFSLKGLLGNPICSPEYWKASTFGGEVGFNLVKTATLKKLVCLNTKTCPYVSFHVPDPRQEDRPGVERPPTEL
In words: Inhibition of sheep seminal vesicles COX1 assessed as PGE2 production at 34 uM after 10 mins by ELISA relative to control. In a few lines: (§3)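 Sheep seminal vesicle COX-1; reaction started with arachidonic acid, 10 min at room temperature, stopped with 27.8 μM indomethacin. PGE₂ quantified by competitive ELISA (PGE₂-acetylcholinesterase tracer, Ellman's reagent, 412 nm) against a PGE₂ standard curve. Result as % of solvent control; IC₅₀ from dose-response curves.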

The nature of series [6]: Chemical stability assessed as degradation after 24 hrs by LC/MS/MS analysis. The class given is physicochemical. In outline: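 Compound held 24 h at 37 °C in RPMI 1640 culture medium, the medium used for the MCF7 uptake work; remaining amount sampled at 0, 12 and 24 h as % of starting level; three runs.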
The target of series [7] is T2, Prostaglandin G/H synthase 1 (Ovis aries, UniProt P05979).
T2 sequence (P05979 whole entry): T1 sequence (whole entry)
In words: Inhibition of sheep seminal vesicles COX1 assessed as PGE2 production after 10 mins by ELISA. In a few lines:
as §3

A further series has as its system HL-60. In words: Cell cycle arrest in human HL60 cells assessed as accumulation at sub-G1 phase at 34 uM after 24 hrs by flow cytometry. It is filed as functional. In a few lines: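 HL-60 cells (2 × 10⁵/well) exposed to samples for 24 h, then stained with NIM-DAPI nuclear isolation medium. Read by flow cytometry under UV excitation; percentage of cells in subG₁ taken from the DNA histogram.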

The target of series [8] is T3, Prostaglandin G/H synthase 2 (Homo sapiens, UniProt P35354).
T3 sequence (P35354 whole entry): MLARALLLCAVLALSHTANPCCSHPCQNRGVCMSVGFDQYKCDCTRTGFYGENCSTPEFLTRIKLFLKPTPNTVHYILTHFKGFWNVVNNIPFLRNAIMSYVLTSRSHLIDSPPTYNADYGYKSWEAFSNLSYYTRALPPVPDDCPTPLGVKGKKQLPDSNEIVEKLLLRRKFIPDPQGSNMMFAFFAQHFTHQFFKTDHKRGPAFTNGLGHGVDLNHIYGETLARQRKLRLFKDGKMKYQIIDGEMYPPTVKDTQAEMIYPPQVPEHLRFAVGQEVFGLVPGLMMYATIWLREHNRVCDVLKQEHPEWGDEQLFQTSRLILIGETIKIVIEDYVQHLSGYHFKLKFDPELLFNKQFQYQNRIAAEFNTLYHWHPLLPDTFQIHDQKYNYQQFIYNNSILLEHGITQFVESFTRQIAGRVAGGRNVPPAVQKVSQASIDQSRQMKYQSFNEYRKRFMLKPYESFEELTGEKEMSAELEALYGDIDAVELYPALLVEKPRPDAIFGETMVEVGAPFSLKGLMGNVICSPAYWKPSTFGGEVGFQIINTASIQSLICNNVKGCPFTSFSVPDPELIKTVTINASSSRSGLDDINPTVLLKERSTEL
Briefly: Inhibition of human recombinant COX2 assessed as PGE2 production after 10 mins by ELISA.

In series [9] the test system is RAW264.7. In words: Inhibition of LPS-induced iNOS expression in mouse RAW264.7 cells at 34 uM treated 15 mins before LPS challenge measured after 18 hrs by Western blotting. It is filed as functional, cell-based. In outline:
as §1

Series [10] is described as follows: Inhibition of TNF-alpha-induced NF-kappaB activity expressed in HEK293 cells after 48 hrs by luciferase reporter gene assay. It is filed as cell-based. To be noted: HEK293, 48 h.
Series [11] is described as follows: Antioxidant activity assessed as DPPH scavenging activity after 30 mins. It is filed as functional.

Broadly, the inhibition is the share of the control response that was lost under treatment. As usually defined, the IC50 is the midpoint of a concentration-inhibition curve.

Active and inactive are the calls of the source. The calls are words filed in the database; no cut-off is given here.

Regarding `O=S(=O)([O-])Oc1cc(/C=C/c2ccc(O)cc2)cc(OS(=O)(=O)[O-])c1.[K+].[K+]`, the inhibition in the series with HEK293 was found to be 42.5%; in [2] it was 14.5%; in [5] it was 30.9%. The “fold change (FC)” value in the series with RAW264.7 [1] was determined as 0.76. Further, the Drug uptake result in the series with MCF7 [3] is “Active”. Also, the viability at 20 µg/mL with MCF7 [4] was 97.2%; in the series with KB, 84.2%.

In the case of `O=S(=O)([O-])Oc1ccc(/C=C/c2cc(O)cc(O)c2)cc1.[K+]`, the inhibition was found to be 64% with HEK293, 42.8% in series [2] and 63.2% in [5]. Moreover, the Stability entry in series [6] is on record as “Stable”. For the same compound, the IC50 in [7] turned out to be 5.55 µM; in [8] it was 8.95 µM; in series [10] it was 18.2 µM. Also, the viability at 20 µg/mL in the series on MCF7 [4] is 103%; with KB it was 108%. In addition, in the series with HL-60, the Activity is reported as 2.22%. In addition, in the series with RAW264.7 [9], the inhibition result is “Active”.

On to `O=S(=O)([O-])Oc1cc(O)cc(/C=C/c2ccc(O)cc2)c1.[K+]`, for which the results for the inhibition (in the series with HEK293; in series [2]; in series [5]) were 33%, 68% and 74.3%, respectively. Also, the concentration for half-maximal inhibition (IC50) in series [7] came to 3.6 µM; in series [8], 7.53 µM; in [11] it was 219 µM. The viability at 20 µg/mL with MCF7 [4] was found to be 51.7%; in the series on KB, 70.3%. The inhibition result with RAW264.7 [9] is “Active”.

As for `O=S(=O)([O-])Oc1ccc(/C=C/c2cc(OS(=O)(=O)[O-])cc(OS(=O)(=O)[O-])c2)cc1.[K+].[K+].[K+]`, the inhibition in the series with HEK293 amounted to 36.7%; in series [2], 0.4%; in series [5], 37.8%. Also, in the series on RAW264.7 [1], the “fold change (FC)” value is 0.69. The viability at 20 µg/mL in the series on MCF7 [4] amounted to 107%; with KB, 78.1%.

The values above are taken from ChEMBL document CHEMBL1177719 (J Med Chem, 2010).
